High-throughput results: PubChem BioAssay, several laboratories
Only some compounds are listed: those with a hit (about 5.4% of all), similar ones and a draw of the others.
PostGolgi ctrl: growth inhibition of yeast control strain, primary screen, counter-screen for post-Golgi transport modulator project | inhibition, % at 10 µM | efflux-deficient yeast background strain, growth absorbance A615, 16 h | 98,000 tested, 5% active
tolC growth inh: growth inhibitors of E. coli tolC mutant, primary screen, strain BW25113 ΔtolC::kan, 384-well. OD615. growth inhibition, % at 10 µM (by protocol). 65,000 tested, 2.2% active. AID 573, 2007;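 active = growth inhibition at or above a cutoff equal to the mean over every tested compound plus 3 SD, cut at about 60% in these data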;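 note: growth measured after 20 h incubation at 37 °C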
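test system = E. coli BW25113 ΔtolC::kan bacteria | medium = LB with kanamycin 50 µg/mL | signal = OD at 615 nm | schedule = 37 °C, 20 h exposure | evaluation = % inhibition of E. coli growth | compound dosing = one dose of 10 µM final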
PostGolgi yeast: phenotypic screen on post-Golgi transport, primary screen; post-Golgi transport phenotypic cell assay; inhibition, % at 10 µM; 98,000 tested, 0.9% active; AID 739, 2007;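 note: yeast cells grown in 1536-well plates; yeast grown about 18 h at 30C before absorbance read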
PLAP act: PLAP enzyme activators, biochemical, luminescence, HTS; purified PLAP enzyme, luminescent substrate read-out; hits give high values; 96,000 tested, 1.2% active; AID 696, 2007; activation fold at 20 µM; Alkaline phosphatase, placental type (Homo sapiens), P05187; in the data active = activation fold above about 2
Target sequence (P05187 whole entry, looked up): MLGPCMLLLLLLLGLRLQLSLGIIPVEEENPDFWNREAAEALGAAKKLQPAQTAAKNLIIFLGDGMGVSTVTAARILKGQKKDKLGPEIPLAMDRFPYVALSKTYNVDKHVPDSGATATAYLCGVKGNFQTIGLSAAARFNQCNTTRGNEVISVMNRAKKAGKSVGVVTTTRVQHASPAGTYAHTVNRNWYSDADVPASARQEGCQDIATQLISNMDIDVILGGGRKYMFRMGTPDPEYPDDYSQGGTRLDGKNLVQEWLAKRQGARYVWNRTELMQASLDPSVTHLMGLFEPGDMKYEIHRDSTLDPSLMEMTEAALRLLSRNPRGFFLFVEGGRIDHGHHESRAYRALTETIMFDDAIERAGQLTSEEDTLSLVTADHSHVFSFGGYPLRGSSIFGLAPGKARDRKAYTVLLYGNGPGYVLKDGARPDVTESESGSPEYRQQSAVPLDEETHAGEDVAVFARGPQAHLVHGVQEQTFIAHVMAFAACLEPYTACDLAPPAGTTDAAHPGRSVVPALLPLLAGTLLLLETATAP
Ecoli WT expand: growth inhibitors of wild-type E. coli, primary screen, strain BW25113, expanded library, OD600 | OD600 absorbance | growth inhibition, % at 100 µM | 98,000 tested, 0.15% active;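 active = growth inhibition above about 50% at one test dose, limit read from the data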;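 note: growth measured after 20 h incubation at 37 °C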
HePTP inhibitor: inhibitors of human HePTP phosphatase, primary screen, biochemical, absorbance, leukemia target; recombinant HePTP phosphatase activity, OD absorbance; inhibition, % at 20 µM; 110,000 tested, 0.64% active; AID 521, 2006; in the data active = inhibition above about 50%;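 note: plate controls were vehicle for no effect and reference inhibitor for full effect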
The depositor's hits bear a star; x = no result given. Cut-off read from the data, not from the text of the source, unless noted: active = inhibition above about 30%; inactive = the rest.

SMILES | PostGolgi ctrl | tolC growth inh | PostGolgi yeast | PLAP act | Ecoli WT expand | HePTP inhibitor
Cc1nc(-c2ccccc2)sc1C(=O)CSc1ccccc1 | 30* | x | -9 | 1.1 | -6 | x
CN1C(=O)/C(=C\c2nc3ccccc3c(=O)n2-c2ccccc2)c2cc(Br)ccc21 | x | x | x | x | x | -17
COc1cc(/C=C(/C#N)C(=O)Nc2cccc(Br)c2)cc(Cl)c1O | x | x | x | x | x | 2
O=c1cc(CN2CCN(c3ccccc3)CC2)c2c(ccc3ccccc32)o1 | 32* | 12 | 6 | 1.4 | -16 | 2
CCc1ccc(C(=O)Cn2ncc(Cl)c(Cl)c2=O)cc1 | 7 | x | -3 | 1 | -1 | x
Cc1cc(NC(=O)c2cc(-c3cccnc3)nc3c(C)c(C)ccc23)no1 | 15 | 55 | -1 | 1.1 | -1 | -7
Cc1ccc2c(c1)N(C(=O)C(C)N1C(=O)c3ccccc3C1=O)C(C)(C)c1ssc(=S)c1-2 (stereo not given) | x | x | x | x | x | 2
CC1Cc2cc(-c3csc(NC(=O)Cc4cccs4)n3)ccc2N1S(C)(=O)=O (stereo not given) | 25 | 63* | -28 | 1.4 | -13 | 6
CCCc1nc(SC2CCCC2)c2c(=O)n(C)c(=O)n(C)c2n1 | 18 | 84* | 22 | 1.1 | -2 | -8
CC(=O)NC1=NC(=O)/C(=C\c2ccc(-c3ccccc3C(=O)O)o2)S1 | x | x | x | x | x | 51*
Cc1cc(F)ccc1S(=O)(=O)Nc1ccccc1C(=O)Nc1ncn[nH]1 | 11 | 18 | 15 | 2.9* | 8 | 7
N#C/C(=C\c1ccc(-c2cccc(Cl)c2)o1)c1ccccc1 | x | x | x | x | x | -4
O=C(c1sc2ccccc2c1Cl)N1CCN(c2ccc(F)cc2)CC1 | 45* | x | 7 | 1 | -21 | x
CCN1C(=O)/C(=C\c2cc(Br)c(OCc3ccccc3F)c(OC)c2)SC1=S | x | x | x | x | x | -7
COc1ccc(N2C(=O)/C(=C/c3ccc(Br)o3)SC2=S)cc1 | x | x | x | x | x | 51*
COc1ccc(C(=O)/C=C/c2ccco2)cc1OC | x | x | x | x | x | 1
Cc1c(C(=O)N2CCN(CCc3ccccc3)CC2)oc2ccccc12 | 13 | 10 | 7 | 1.5 | 13 | 8
CCCOC(=O)c1ccc(NC(=O)c2ccc(-c3cccc(Cl)c3)o2)cc1 | x | x | x | x | x | -4
c1ccc(CC2CCN(c3nnnn3-c3ccccc3)CC2)cc1 | 32* | 76* | 4 | 1 | -35 | 6
Cc1cc(C)c(C)c(OCCCCn2cnc3ccccc3c2=O)c1 | 37* | x | -6 | 1 | 0 | x
O=C(COc1ccc2ccccc2c1)N1CCc2ccccc21 | x | x | x | x | x | -4
CCOC(=O)c1cc(C(=O)c2cccs2)n2ccc(C(C)=O)cc12 | 82* | x | 1 | 0.7 | -11 | x
CS(=O)(=O)N1CCN(Cc2c[nH]c3ccccc23)CC1 | x | x | x | x | x | -9
COc1cccc(C(O)c2nc3ccccc3n2C(C)C)c1 (stereo not given) | -2 | x | -2 | 2.4* | 10 | -9
COc1cc(/C=C2/SC(=S)N(CC(=O)O)C2=O)cc(Cl)c1O | x | x | x | x | x | 98*
SMILES | PostGolgi ctrl | tolC growth inh | PostGolgi yeast | PLAP act | Ecoli WT expand | HePTP inhibitor
O=C(NCc1ccco1)c1cc(-c2ccco2)nc2ccccc12 | x | x | x | x | x | 103*
CCCCSC1=C(C#N)C(c2ccccc2C)C(C(=O)OCC)C(=O)N1 (stereo not given) | 15 | 71* | 7 | 0.8 | -7 | 5
Cc1oc(C(C)(C)C)cc1C(=O)Nc1ccc(NC(=O)C(=O)O)cc1 | x | x | x | x | x | -11
CC(C)C1Cc2c(sc3c2c(=O)n(Cc2ccccc2)c2nncn32)CO1 (stereo not given) | 43* | 10 | 2 | 1.2 | -3 | -2
O=C(COc1ccc(Cl)cc1Cl)NCCCOCC(=O)Oc1ccc(Cl)cc1Cl | x | x | x | x | x | -5
Cc1nnc(NC(=O)c2c(-c3ccccc3)noc2C)s1 | 0 | x | -26 | 1.1 | -6 | x
COc1ccc(/C=C/C(=O)Nc2ccc(NC3CCCCC3)c3c2C(=O)c2ccccc2C3=O)cc1 | x | x | x | x | x | -9
Cn1c(=O)cc2c3c(c(Nc4cccc(Cl)c4)ccc31)C(=O)c1ccccc1-2 | x | x | x | x | x | -4
CCCCOc1ccc(/C=N/NC(=O)c2csc(C)c2C)cc1 | 35* | x | -2 | 1.5 | -7 | x
C/C(CC(O)c1ccc2ccccc2n1)=N\O (stereo not given) | x | x | x | x | x | -2
COc1ccc(S(=O)(=O)Nc2ccc(S(N)(=O)=O)cc2)cc1 | x | x | x | x | x | 3
COc1cccc(C(=O)/C=C/c2ccc(Cl)cc2)c1 | x | x | x | x | x | 2
Cc1noc(C)c1CSc1nc2sc(C)c(C)c2c(=O)n1-c1ccccc1 | 4 | 16 | -10 | 1 | -14 | -10
CCCCCCOC(=O)Cc1c(C)nc(-c2ccccc2)[nH]c1=O | 34* | x | -8 | 0.7 | -3 | x
CCc1cc2cccc(C)c2nc1SCC(=O)NNC(=O)c1ccco1 | 38* | x | -5 | 1.4 | 0 | x
O=C(O)C1Nc2c(C(=O)N3CCCC3)cccc2C2C=CCC12 (stereo not given) | x | x | x | x | x | 94*
CS(=O)(=O)N(CC(=O)NCc1ccco1)c1ccc(Oc2ccccc2)cc1 | x | x | x | x | x | -19
CC(C)c1ccc(/C=C2\SC(=S)NC2=O)cc1[N+](=O)[O-] | x | x | x | x | x | 26
O=c1cc(N2CCCCC2)c(-c2ccccc2)nn1Cc1ccc(Cl)cc1Cl | 28 | x | 2 | 1.4 | -13 | x
NC(=O)c1cc(N)ccc1N1CCCC1 | 32* | -10 | 1 | 0.9 | 7 | 0
Cc1ccc(NC(=O)c2ccc(C)o2)cc1 | x | x | x | x | x | 0
Nc1nc(N)nc(-c2ccc(Oc3ccccc3)cc2)n1 | 22 | x | 11 | 0.9 | -9 | x
Cc1onc(-c2ccccc2Cl)c1C(=O)N1CCN(c2ccccc2)CC1 | 39* | 11 | 0 | 1.4 | 5 | 2
O=C(O)c1ccc(Cl)c(-c2ccc(C=C3C(=O)c4ccccc4C3=O)o2)c1 | x | x | x | x | x | 104*
Cc1cccc(NS(=O)(=O)c2ccc(C3CCCCC3)cc2)c1 | 50* | x | -5 | 1.1 | -7 | x
COc1ccc(NC(=O)CSc2nc3ccccc3s2)c(OC)c1 | x | x | x | x | x | -6
O=C(NCCc1ccccc1F)C(=O)Nc1nccs1 | 30* | x | -11 | 0.9 | -4 | 4
O=C(CSCC(=O)N1CCCCC1)Nc1nc(-c2ccc(Cl)s2)cs1 | 72* | 46 | 32* | 1.3 | -22 | 6
